Reference: PMC2812011 (Cancer cell, 2009)

What was measured:
Jak1 = conditions: enzymatic assays, at Km ATP
Jak2 kinase = Jak2 kinase (Homo sapiens, UniProt O60674); experiment: Jak2 kinetic studies; type: biochemical
[1] = system: 786-0 xenografts expressing Stat3C; experiment: 786-0 Stat3C xenograft tumor growth; type: in vivo, mice; conditions: 786-0 expressing Stat3C, 50 mg/kg, 41 d
TEL-Jak1 = experiment: Stat5 phosphorylation in Ba/F3 TEL-Jak1 cells; type: cell-based; conditions: at or below 1 µM
MDA-MB-468 xenografts = experiment: MDA-MB-468 xenograft tumor growth; type: in vivo, mice; conditions: MDA-MB-468, 50 mg/kg p.o. once daily, 30 d; p < 0.001, n=7
TEL-Tyk2 = experiment: Stat5 phosphorylation in Ba/F3 TEL-Tyk2 cells; type: cell-based; conditions: at or below 1 µM
DU145 xenografts = experiment: DU145 xenograft tumor growth; type: in vivo, mice; conditions: DU145, 50 mg/kg p.o. once daily, 26 d; p < 0.001, n=7
MDAH2774 xenografts = experiment: MDAH2774 xenograft tumor growth; type: in vivo, mice; conditions: 26 d, p < 0.001, n=10
LN-17 cells = experiment: LN-17 prostate cancer cells: pStat3, MTS viability, Annexin V; type: cell-based, human
TEL-Jak2 = TEL-Jak2 (Homo sapiens, UniProt O60674+P41212); experiment: Stat5 phosphorylation in Ba/F3 TEL-Jak2 cells; type: cell-based
Aurora A = Aurora A in kinase panel; type: biochemical
Outline: (§1)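 Kinase selectivity panel of 82 kinases chosen to span the kinome by binding-site similarity and gatekeeper residue. Each kinase was assayed with ATP at or near its Km. The test compound was tested at three concentrations: 0.01, 0.10 and 1.0 µM. Percent inhibition was scored, and kinases inhibited by more than 50% were counted.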

[2] = system: DU145, MDAH2774, and MDA-MB-468 cells; experiment: 72 h viability assay in solid tumor cell lines; type: cell-based; conditions: Homo sapiens
TEL-Jak3 = experiment: Stat5 phosphorylation in Ba/F3 TEL-Jak3 cells; type: cell-based; conditions: at or below 1 µM
MEF-Stat3-YFP tumors = experiment: MEF-Stat3-YFP tumor growth in athymic mice; type: in vivo; conditions: 50 mg/kg p.o. once daily, relative to vehicle; p = 0.001, n=6
pStat3 Tyr705 [3] = experiment: Constitutive pStat3 in DU145, MDA-MB-468 and MDAH2774 cells; type: cell-based, human; conditions: 2 h, DU145, MDA-MB-468, MDAH2774
pStat3 Tyr705 [4] = experiment: pStat3 in MEF-Stat3-YFP tumor lysates; type: in vivo, mice; conditions: 2 h post treatment, 50 mg/kg
[5] = system: 786-0 renal cell carcinoma vector control xenografts; experiment: 786-0 vector control xenograft tumor growth; type: in vivo, mice; conditions: 50 mg/kg, 41 d, p = 0.038, n = 10
panel of 82 kinases = experiment: Kinase selectivity panel of 82 kinases; type: biochemical; conditions: 0.10 µM, at or near Km for ATP; count includes Jak2
Outline: as §1

pStat3 Tyr705 [6] = experiment: Pharmacodynamics in xenograft tumor lysates and sections; type: in vivo, mice

Sequence of Jak2 kinase (O60674 808-1132): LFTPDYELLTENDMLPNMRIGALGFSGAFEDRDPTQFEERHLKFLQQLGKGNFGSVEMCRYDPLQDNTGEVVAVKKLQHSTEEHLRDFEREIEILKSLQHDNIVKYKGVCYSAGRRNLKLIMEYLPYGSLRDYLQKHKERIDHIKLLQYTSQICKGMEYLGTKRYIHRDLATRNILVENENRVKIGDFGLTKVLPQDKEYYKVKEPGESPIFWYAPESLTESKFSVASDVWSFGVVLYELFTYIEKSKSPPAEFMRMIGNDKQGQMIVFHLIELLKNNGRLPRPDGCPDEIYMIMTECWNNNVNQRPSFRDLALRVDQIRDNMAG
Sequence of TEL-Jak2 (O60674 849-1132 limits assumed, one chain of several): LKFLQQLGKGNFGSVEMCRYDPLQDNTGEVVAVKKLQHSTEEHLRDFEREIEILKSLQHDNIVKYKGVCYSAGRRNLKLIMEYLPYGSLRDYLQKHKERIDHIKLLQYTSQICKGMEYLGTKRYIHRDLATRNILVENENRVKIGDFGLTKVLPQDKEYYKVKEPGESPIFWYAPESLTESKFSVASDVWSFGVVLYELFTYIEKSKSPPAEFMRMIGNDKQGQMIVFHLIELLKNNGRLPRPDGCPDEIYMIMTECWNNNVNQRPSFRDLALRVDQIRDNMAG

Compound: Cc1cc(Nc2nc(N[C@@H](C)c3ncc(F)cn3)ncc2Cl)n[nH]1 [AZD1480]
- Jak2 selectivity over Jak1 (Jak1): marginal selectivity over Jak1
- Ki (Jak2 kinase): 0.26 nM
- growth inhibition [1]: no growth inhibition
- inhibition of STAT5 phosphorylation (TEL-Jak1): little or no inhibition
- growth inhibition (MDA-MB-468 xenografts): 111%
- inhibition of STAT5 phosphorylation (TEL-Tyk2): little or no inhibition
- growth inhibition (DU145 xenografts): 81%
- growth inhibition (MDAH2774 xenografts; MDAH2774, 10 mg/kg twice daily p.o.): 71%
- growth inhibition (MDAH2774 xenografts; MDAH2774, 30 mg/kg twice daily p.o., tumor regression): 139%
- pStat3 Tyr705 (LN-17 cells; 24 h): Dose-dependent inhibition
- apoptotic markers Annexin V and PARP cleavage (LN-17 cells; 72 h): dose-dependent increase
- viability (LN-17 cells; MTS, 72 h, charcoal-stripped FBS): loss of viability
- IC50 (TEL-Jak2): 46 nM
- Aurora A enzyme activity (Aurora A): inhibited
- GI50 [2]: 2400 to 5400 nM
- inhibition of STAT5 phosphorylation (TEL-Jak3): little or no inhibition
- tumor growth inhibition (MEF-Stat3-YFP tumors): 58%
- inhibition of constitutive pStat3 Tyr705 (pStat3 Tyr705 [3]; 0.1 µM): Significant inhibition
- inhibition of constitutive pStat3 Tyr705 (pStat3 Tyr705 [3]; 0.25 –0.5 µM): near ablation of signal
- pStat3 Tyr705 in tumors (pStat3 Tyr705 [4]): abolished
- lethal toxicity or weight loss (doses tested, 26 days of dosing): No lethal toxicity or weight loss
- red blood cell counts (mouse, in vivo, 10 mg/kg): no changes
- red blood cell counts decrease (mouse, in vivo, 30 mg/kg): approximately 13%
- growth inhibition [5]: 48%
- kinases inhibited by greater than 50% (panel of 82 kinases): 11/82
- pHisH3 staining (mitotic marker) (pStat3 Tyr705 [6]; MDAH2774 xenografts, 30 mg/kg, up to 16h post-dose): No modulation
- recovery of pStat3 Tyr705 expression (pStat3 Tyr705 [6]; by 16 h after single 30 mg/kg dose, MDAH2774 xenografts): fully recovered
- duration of significant inhibition of pStat3 (pStat3 Tyr705 [6]; single dose of 30 mg/kg, MDAH2774 xenografts): > 10 h
- expression of p44/42 pMAPK and pAKT Ser473 in tumors (pStat3 Tyr705 [6]; treated tumors compared to control animals): No significant change
- inhibition of pStat3 Tyr705 in tumor lysates (pStat3 Tyr705 [6]; xenografts harvested 2 h post treatment): Complete inhibition
